Screening data (PubChem)
This is a sample that favours compounds with a hit; in the whole collection about 4.7% have one here.
GRIN3A LBD mod: modulators (binders) of human NR3A ligand-binding domain | Tm shift relative to glycine control, % at 25 µM | NR3A LBD differential scanning fluorimetry, Tm shift; 0% = protein alone, 100% = glycine-bound protein | 340,000 tested, 2.5% active;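 active = melting temperature shift of at least 10% of the positive control shift, at one fixed dose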
SKN-1 block: inhibitors of C. elegans SKN-1; 360,000 tested, 0.49% active; inhibition, % at 21.8 µM; C. elegans VP596 Pgst-4::GFP/RFP ratio, acrylamide-induced, 24 h;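 active = interference check ratio from 0.5 to 1.5 plus GFP to RFP signal ratio inhibition reaching or exceeding a fixed threshold, cut at about 30% in these data, passing the limit was not always enough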
ADAM10 inh: ADAM10 inhibition, QFRET primary screen | O14672 | recombinant ADAM10, EDANS/DABCYL FRET peptide cleavage, 3 h | inhibition, % at 7 µM | 370,000 tested, 0.62% active;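 active = inhibition above a per-campaign cutoff equal to the mean of compounds falling between control-based bounds plus 3 SD, cut at about 20% in these data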
Target sequence (O14672 214-748 limits assumed): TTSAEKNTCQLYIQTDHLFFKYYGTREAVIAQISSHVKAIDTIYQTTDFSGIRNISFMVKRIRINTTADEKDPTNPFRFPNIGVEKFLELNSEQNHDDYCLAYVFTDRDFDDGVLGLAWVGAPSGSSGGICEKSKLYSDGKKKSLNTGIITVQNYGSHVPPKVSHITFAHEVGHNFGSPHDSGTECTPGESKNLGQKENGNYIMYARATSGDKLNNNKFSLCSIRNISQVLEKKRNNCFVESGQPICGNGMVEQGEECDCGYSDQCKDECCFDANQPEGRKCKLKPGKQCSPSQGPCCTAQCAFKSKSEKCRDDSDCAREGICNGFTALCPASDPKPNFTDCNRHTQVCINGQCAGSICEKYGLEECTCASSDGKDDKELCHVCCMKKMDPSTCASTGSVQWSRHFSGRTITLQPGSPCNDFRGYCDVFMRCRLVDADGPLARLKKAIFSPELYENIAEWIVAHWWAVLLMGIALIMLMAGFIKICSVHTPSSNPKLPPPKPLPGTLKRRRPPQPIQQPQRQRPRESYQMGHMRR
MT1-MMP act inh: blocks activation of human MT1-MMP; AID 651647; 360,000 tested, 0.061% active; GFP/RFP ratio change, % at 20 µM; HT1080 RFP-PRO-GFP cells, GFP/RFP ratio fluorescence, overnight; percent of plate control window, DMSO zero; P50281;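 active = GFP/RFP ratio change of at least 30% with cell ATP level not reduced by more than half and red fluorescence within 50% of control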
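Assay system: HT1080 RFP-PRO-GFP cells. Benchmarks: DMSO vehicle wells and RFP-L50D-GFP reporter cell wells. Times: overnight cell settling, then overnight compound exposure, 37 °C, 5% CO2. Compound: 20 µM single dose, 1% DMSO. Read-out basis: GFP/RFP fluorescence ratio.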
MPTP inh: blocks calcium-induced mitochondrial swelling; AID 602449; isolated mouse mitochondria, Ca2+ swelling absorbance, 30 min; 360,000 tested, 1.4% active; inhibition, % at 10 µM;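 active = inhibition of 50% or more, scaled per plate between neutral and stimulator controls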
ADAM17 inh: ADAM17 inhibition, QFRET primary screen; AID 720648; P78536; recombinant ADAM17, EDANS/DABCYL FRET peptide cleavage; 370,000 tested, 0.83% active; inhibition, % at 6.95 µM;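 active = inhibition above the mean of compounds lying between control limits plus 3 SD, set per campaign, cut at about 8.5% in these data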
ADAM10 counter: inhibits human ADAM10 in ADAM17 exosite counter-screen; shares compounds with ADAM17 inh; recombinant ADAM10, EDANS/DABCYL FRET peptide cleavage, 3 h; inhibition, % at 6.95 µM; 2,900 tested, 47% active; AID 743256;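 active = mean inhibition over the triplicate runs exceeds the activity threshold set in the earlier primary screen, cut at about 20% in these data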
ADAM17 confirm: confirmation of inhibitors of human ADAM17; AID 743257; shares compounds with ADAM17 inh; recombinant ADAM17, EDANS/DABCYL QFRET peptide cleavage; inhibition, % at 6.95 µM; 2,900 tested, 65% active;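 active = mean inhibition across replicates above the hit cutoff set in the primary screen, cut at about 8.5% in these data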
Numbers stand for hits; - = inactive; . = no result shown.

SMILES	GRIN3A LBD mod	SKN-1 block	ADAM10 inh	MT1-MMP act inh	MPTP inh	ADAM17 inh	ADAM10 counter	ADAM17 confirm
CC(C)(C)c1ccc2c(c1)OC(C(=O)N/N=C\c1ccc(-c3cccc(C(=O)O)c3)o1)CO2 (configuration not stated)	-	-	-	-	-	-	.	.
CCOc1ccc(CNC(=O)CCS(=O)(=O)Cc2ccc(C)cc2)cc1OC	-	-	-	-	-	-	.	.
CCn1cc([N+](=O)[O-])c(C(=O)N2CCN(C(=O)c3ccco3)CC2)n1	-	-	-	-	-	-	.	.
COCCCNC(=S)Nc1ccccc1[N+](=O)[O-]	-	-	-	-	-	-	.	.
C/C(=N\NC(=O)c1nnn(-c2nonc2N)c1CN(C)c1ccccc1)c1ccc(O)cc1	-	-	-	-	-	-	.	.
O=C(Nc1cccc([N+](=O)[O-])c1)c1ccccc1	-	-	-	-	-	-	.	.
CN(C)S(=O)(=O)c1ccc(S(=O)(=O)Nc2ccc3c(c2)oc2ccccc23)cc1	22	-	-	-	-	9.2	34	17
COc1ccccc1NC(=O)NCCc1c[nH]c2ccccc12	-	-	-	-	-	-	.	.
Cc1ccc(-n2ncc(C(=O)NCC3CCN(C4CCCC4)C3)c2C2CCN(C(=O)OC(C)(C)C)CC2)cc1 (configuration not stated)	-	-	-	-	-	-	.	.
CCCCOC(=O)c1ccc(NC(=O)Nc2ccc(OC)c(OC)c2)cc1	19.0	-	-	-	-	11.7	26.6	12.5
COC(=O)[C@H](C(C)C)N(CCCc1cn(CC2CCCCC2)nn1)S(=O)(=O)c1ccc(F)cc1Br	.	.	-	.	.	11	26	14
CCN(CC)c1ccc(/C=N/N=C(c2ccccc2)c2ccccc2)c(O)c1	-	-	-	-	-	-	.	.
Cc1ccc(NC(=O)c2ccccc2OCC(=O)Nc2ccccc2F)cc1S(=O)(=O)N(C)C	-	-	-	-	-	11	42	25
COc1ccc(OC)c(NC(=O)c2cc(-c3ccc(F)cc3OC(C)C)n[nH]2)c1	.	-	-	-	-	8.8	-	9.3
CCOc1ccc(N=C2SC(C(=O)Nc3ccccc3C#N)C(N)=C2C(=O)Nc2ccc(Cl)cc2)cc1 (configuration not stated)	27	-	-	-	-	9.4	21	16
Cc1ccc(S(=O)(=O)N2CCCc3cc(NC(=O)c4c(F)cccc4F)ccc32)cc1	-	-	-	-	-	12.5	27.4	13.8
CCOc1c(OC(C)=O)ccc(/C=C/c2ccc3cccc(OC)c3n2)c1[N+](=O)[O-]	-	-	-	-	-	9.0	24	16
O=C(O)CCCN1C(=O)C2C3CCC(C3)C2C1=O (configuration not stated)	.	-	-	-	-	9.1	-	-
CCS(=O)(=O)N1CCN(c2ccccc2)CC1	-	-	-	-	-	-	.	.
O=C(NC(=S)Nc1cccnc1)c1cccc(Br)c1	-	-	-	-	-	-	.	.
Cc1ccc(-c2cc(-c3ccccc3C)[nH]n2)c(O)c1	-	-	-	-	-	-	.	.
COc1ccc(NC2=Nc3cccc4cccc2c34)cc1	-	-	-	-	-	-	.	.
CCN(c1ccccc1)S(=O)(=O)c1ccc(Cl)c(NC(=O)COC(=O)C2CC2C)c1 (configuration not stated)	-	-	-	-	-	-	.	.
CN(C)S(=O)(=O)c1cccc(NC(=O)Cc2ccc(Cl)cc2)c1	-	-	-	-	-	-	.	.
CC(=O)Nc1ccc(SC[C@H](CC(C)C)N2CCN(CCc3ccccc3)CCC2=O)cc1	-	-	-	-	-	9.0	-	-
SMILES	GRIN3A LBD mod	SKN-1 block	ADAM10 inh	MT1-MMP act inh	MPTP inh	ADAM17 inh	ADAM10 counter	ADAM17 confirm
CN(c1ccccc1)S(=O)(=O)c1cccc(NC(=O)COC(=O)C2CCCCC2)c1	-	-	-	-	-	8.8	32	14
Cc1ccccc1-c1nc(S(=O)(=O)c2ccc(Br)cc2)c(NCc2cccnc2)o1	-	-	-	-	-	9.9	-	25
CC(=O)Nc1ccc(NC(=O)C(C)OC(=O)C23CC4CC(CC(Cl)(C4)C2)C3)cc1 (configuration not stated)	-	-	-	-	-	9.9	-	-
CC(OC(=O)c1cc(O)c2ccccc2c1O)C(=O)Nc1ccc(C(N)=O)cc1 (configuration not stated)	-	-	-	-	-	-	.	.
Cc1cc(C)cc(NC(=O)C(=O)NCCc2c[nH]c3ccccc23)c1	-	-	27	-	-	11	21	11
CCOC(=O)N1CCN(C(=O)C[C@H]2C[C@@]3(C(=O)OC)C(=C[C@H](C(C)(C)C)O[C@@H]3C)N(CCC3=CCCCC3)C2=O)CC1	.	.	-	.	.	10.5	-	-
COC(=O)[C@]12C[C@H](CC(=O)N3CCN(C(=O)c4ccco4)CC3)C(=O)N(Cc3ccc(Cl)cc3Cl)C1=C[C@H](COCc1ccccc1)O[C@@H]2C	.	.	-	.	.	12.6	-	10.1
O=C(CCc1ccc(S(=O)(=O)NC2CCCCC2)cc1)NCc1ccccn1	-	-	-	-	-	-	.	.
Cc1c(CCOC(=O)C23CC4CC(CC(C)(C4)C2)C3)sc[n+]1CC(=O)c1ccccc1	-	-	-	-	-	-	.	.
COc1ccc(N2CCN(C(=O)C3CCN(S(=O)(=O)c4c(C)noc4/C=C/N(C)C)CC3)CC2)cc1	-	-	-	-	-	10	-	-
COc1cccc(CC(=O)N(Cc2ccccc2)c2ccccc2C(=O)Nc2cc(OC)ccc2OC)c1	.	.	-	.	.	12	-	13
COc1ccc(C(=O)Nc2ccncc2)cc1[N+](=O)[O-]	-	-	-	-	-	-	.	.
Cc1nc(NC(=O)COC(=O)c2ccc(S(=O)(=O)N3CCc4ccccc4C3)cc2)c(Cl)cc1Cl	-	-	-	-	-	-	.	.
c1nc(NCc2ccc3c(c2)OCO3)c2cc(-c3ccoc3)ccc2n1	-	-	-	-	-	9.9	-	-
Cc1cc(NC(=O)c2ccccc2NS(=O)(=O)c2c(C)c(C)cc(C)c2C)no1	-	-	-	-	-	-	.	.
COc1ccc(/C(O)=C2/C(=O)C(=O)N(CC3CCCO3)C2c2cccc(O)c2)cc1 (configuration not stated)	-	-	-	-	-	8.8	-	-
Cc1cc(N/N=C/c2ccccc2O)nc(N2CCOCC2)n1	-	-	-	-	-	-	.	.
